# Measurements as given in ChEMBL document CHEMBL4130520 (ACS Med Chem Lett, 2017).
# Tested on: Mycobacterium tuberculosis
# Test: Antitubercular activity against Mycobacterium tuberculosis H37Rv after 4 days by MABA method
# Assay type: functional
# Details: 96 h
# In short: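 Aerobic culture of H37Rv in microplate Alamar blue assay. MIC90 taken as the minimum concentration giving 90% growth inhibition. Each value is the mean of at least two independent determinations. Most compounds were tested as RS,SR diastereomer mixtures; a few were tested only as the pure R,S enantiomer.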
row,Structure (SMILES),MIC90 [µg/mL]
1,COc1nc2ccc(Cl)cc2cc1C(c1ccccc1)C(O)(CCN(C)C)c1cccc2ccccc12 (stereo not given),0.71
2,COc1cccc(C(c2cc3cc(C#N)ccc3nc2OC)C(O)(CCN(C)C)c2cccc(F)c2)c1F (stereo not given),0.18
3,COc1cccc(C(c2cc3cc(N4CC5(COC5)C4)ccc3nc2OC)C(O)(CCN(C)C)c2cccc(OC(F)(F)F)c2)c1OC (stereo not given),0.75
4,COc1cccc([C@H](c2cc3cc(N(C)S(=O)(=O)N(C)C)ccc3nc2OC)[C@@](O)(CCN(C)C)c2cccc(F)c2)c1OC,1.13
5,COc1nc2ccc(Br)cc2cc1C(c1cccc(F)c1)C(O)(CCN(C)C)c1cccc(OC(F)(F)F)c1 (stereo not given),0.25
6,COc1nc2ccc(N3CC4(COC4)C3)cc2cc1[C@@H](c1ccccc1)[C@@](O)(CCN(C)C)c1cccc2ccccc12,0.71
7,COc1cccc([C@@H](c2cc3cc(N4CC[S+]([O-])CC4)ccc3nc2OC)[C@@](O)(CCN(C)C)c2cccc(F)c2)c1F,> 5
8,CCc1ccc2nc(OC)c(C(c3ccccc3)C(O)(CCN(C)C)c3cccc4ccccc34)cc2c1 (stereo not given),0.23
9,COc1cccc([C@@H](c2cc3cc(N4CC5(COC5)C4)ccc3nc2OC)[C@@](O)(CCN(C)C)c2cccc(C)c2)c1F,1.1
10,CC#Cc1ccc2nc(OC)c(C(c3ccccc3)C(O)(CCN(C)C)c3cccc4ccccc34)cc2c1 (stereo not given),6.1
11,COc1nc2ccccc2cc1C(c1ccccc1)C(O)(CCN(C)C)c1cccc2ccccc12 (stereo not given),1.9
12,COc1nc2ccc(C3CC3)cc2cc1C(c1ccccc1)C(O)(CCN(C)C)c1cccc2ccccc12 (stereo not given),0.13
13,COc1cccc(C(c2cc3cc(Br)ccc3nc2OC)C(O)(CCN(C)C)c2cccc(OC)c2OC)c1OC (stereo not given),0.2
14,COc1cccc([C@@H](c2cc3cc(N4CCSCC4)ccc3nc2OC)[C@@](O)(CCN(C)C)c2cccc(F)c2)c1F,0.19
15,COc1cccc([C@@H](c2cc3cc(N4CC5(COC5)C4)ccc3nc2OC)[C@@](O)(CCN(C)C)c2cccc(Cl)c2)c1F,0.31
16,COc1cccc([C@](O)(CCN(C)C)[C@H](c2cc3cc(N4CC5(COC5)C4)ccc3nc2OC)c2cccc(OC)c2F)c1,0.87
17,COc1cccc([C@H](c2cc3cc(N4CCSCC4)ccc3nc2OC)[C@@](O)(CCN(C)C)c2cccc(F)c2)c1OC,0.28
18,COc1cccc([C@H](c2cc3cc(N4CC[S+]([O-])CC4)ccc3nc2OC)[C@@](O)(CCN(C)C)c2cccc(F)c2)c1OC,4.8
19,COc1nc2ccc(N3CCOCC3)cc2cc1C(c1cccc(F)c1)C(O)(CCN(C)C)c1cccc(OC(F)(F)F)c1 (stereo not given),0.85
20,C#Cc1ccc2nc(OC)c(C(c3ccccc3)C(O)(CCN(C)C)c3cccc(F)c3)cc2c1 (stereo not given),0.36
21,COc1cccc(C(c2cc3cc(OC(F)(F)F)ccc3nc2OC)C(O)(CCN(C)C)c2cccc(OC(F)(F)F)c2)c1F (stereo not given),1.1
22,COc1cccc(C(O)(CCN(C)C)C(c2cc3cc(Br)ccc3nc2OC)c2cccc(OC)c2F)c1 (stereo not given),0.1
23,COc1cccc(C(c2cc3cc(C#N)ccc3nc2OC)C(O)(CCN(C)C)c2cccc(F)c2)c1OC (stereo not given),0.17

row,Structure (SMILES),MIC90 [µg/mL]
1,COc1cccc(C(c2cc3cc(C#N)ccc3nc2OC)C(O)(CCN(C)C)c2cccc(OC(F)(F)F)c2)c1F (stereo not given),0.26
2,COc1nc2ccc(CN(C)C)cc2cc1C(c1ccccc1)C(O)(CCN(C)C)c1cccc2ccccc12 (stereo not given),3.7
3,COc1cccc(C(c2cc3cc(N4CCOCC4)ccc3nc2OC)C(O)(CCN(C)C)c2cccc(OC)c2OC)c1OC (stereo not given),2.5
4,COc1cccc(C(c2cc3cc(C#N)ccc3nc2OC)C(O)(CCN(C)C)c2cccc(C)c2)c1F (stereo not given),0.09
5,COc1cccc(C(c2cc3cc(C#N)ccc3nc2OC)C(O)(CCN(C)C)c2cccc(OC(F)(F)F)c2)c1OC (stereo not given),0.21
6,COc1cccc(C(c2cc3cc(Br)ccc3nc2OC)C(O)(CCN(C)C)c2cccc(F)c2)c1F (stereo not given),0.1
7,COc1nc2ccc(N)cc2cc1C(c1ccccc1)C(O)(CCN(C)C)c1cccc2ccccc12 (stereo not given),1.9
8,COc1nc2ccc(N(C)S(=O)(=O)N(C)C)cc2cc1[C@@H](c1ccccc1)[C@@](O)(CCN(C)C)c1cccc(F)c1,5
9,COc1cccc(C(c2cc3cc(N4CCCCC4)ccc3nc2OC)C(O)(CCN(C)C)c2cccc(OC(F)(F)F)c2)c1F (stereo not given),2.3
10,COc1nc2ccc(OC(F)(F)F)cc2cc1C(c1ccccc1)C(O)(CCN(C)C)c1cccc2ccccc12 (stereo not given),0.24
11,COc1cccc(C(c2cc3cc(N4CC5(COC5)C4)ccc3nc2OC)C(O)(CCN(C)C)c2cccc(OC(F)(F)F)c2)c1F (stereo not given),0.77
12,COc1nc2ccc(Br)cc2cc1C(c1ccccc1)C(O)(CCN(C)C)c1cccc(F)c1 (stereo not given),0.23
13,COc1nc2ccc(C)cc2cc1C(c1ccccc1)C(O)(CCN(C)C)c1cccc2ccccc12 (stereo not given),1.74
14,COc1cccc([C@@H](c2cc3cc(N4CCS(=O)(=O)CC4)ccc3nc2OC)[C@@](O)(CCN(C)C)c2cccc(F)c2)c1F,> 5
15,COc1cccc([C@@H](c2cc3cc(S(C)(=O)=O)ccc3nc2OC)[C@@](O)(CCN(C)C)c2cccc(F)c2)c1F,2.3
16,COc1nc2ccc(/C=N/O)cc2cc1C(c1ccccc1)C(O)(CCN(C)C)c1cccc2ccccc12 (stereo not given),6
17,COc1nc2ccc(F)cc2cc1C(c1ccccc1)C(O)(CCN(C)C)c1cccc2ccccc12 (stereo not given),0.94
18,COc1cccc(C(c2cc3cc(Br)ccc3nc2OC)C(O)(CCN(C)C)c2cccc(F)c2)c1OC (stereo not given),0.04
19,COc1cccc(C(c2cc3cc(N4CCOCC4)ccc3nc2OC)C(O)(CCN(C)C)c2cccc(OC(F)(F)F)c2)c1OC (stereo not given),0.68
20,C=Cc1ccc2nc(OC)c(C(c3ccccc3)C(O)(CCN(C)C)c3cccc4ccccc34)cc2c1 (stereo not given),1.9
21,COc1nc2ccc(NC3CCCC3)cc2cc1C(c1ccccc1)C(O)(CCN(C)C)c1cccc2ccccc12 (stereo not given),1.7
22,COc1nc2ccc(C#N)cc2cc1C(c1cccc(F)c1)C(O)(CCN(C)C)c1cccc(OC(F)(F)F)c1 (stereo not given),0.47
23,COc1cccc(C(c2cc3cc(C#N)ccc3nc2OC)C(O)(CCN(C)C)c2cccc(Cl)c2)c1F (stereo not given),0.13

row,Structure (SMILES),MIC90 [µg/mL]
1,COc1nc2ccc(C#N)cc2cc1C(c1ccccc1)C(O)(CCN(C)C)c1cccc(F)c1 (stereo not given),0.69
2,C#Cc1ccc2nc(OC)c(C(c3ccccc3)C(O)(CCN(C)C)c3cccc4ccccc34)cc2c1 (stereo not given),0.48
3,COc1cccc(C(c2cc3cc(F)ccc3nc2OC)C(O)(CCN(C)C)c2cccc(OC(F)(F)F)c2)c1F (stereo not given),0.21
4,COc1nc2ccc(I)cc2cc1C(c1ccccc1)C(O)(CCN(C)C)c1cccc2ccccc12 (stereo not given),0.2
5,COc1cccc(C(O)(CCN(C)C)C(c2cc3cc(C#N)ccc3nc2OC)c2cccc(OC)c2F)c1 (stereo not given),0.09
6,COc1cccc(C(c2cc3cc(N4CC5(COC5)C4)ccc3nc2OC)C(O)(CCN(C)C)c2cccc(F)c2)c1OC (stereo not given),0.66
7,COc1cccc(C(c2cc3cc(C#N)ccc3nc2OC)C(O)(CCN(C)C)c2cccc(OC)c2OC)c1OC (stereo not given),0.34
8,COc1nc2ccc(Cl)cc2cc1C(c1cccc(F)c1)C(O)(CCN(C)C)c1cccc(OC(F)(F)F)c1 (stereo not given),0.09
9,COc1cccc(C(c2cc3cc(Br)ccc3nc2OC)C(O)(CCN(C)C)c2cccc(OC(F)(F)F)c2)c1OC (stereo not given),0.09
10,COc1cccc([C@@H](c2cc3cc(SC)ccc3nc2OC)[C@@](O)(CCN(C)C)c2cccc(F)c2)c1F,0.13
11,COc1nc2ccc(NC3CCC3)cc2cc1[C@@H](c1ccccc1)[C@@](O)(CCN(C)C)c1cccc2ccccc12,0.48
12,COc1nc2ccc(N(C)S(=O)(=O)c3ccccc3)cc2cc1[C@@H](c1ccccc1)[C@@](O)(CCN(C)C)c1cccc(F)c1,4.1
13,COc1cccc(C(c2cc3cc(N4CCNCC4)ccc3nc2OC)C(O)(CCN(C)C)c2cccc(OC(F)(F)F)c2)c1F (stereo not given),0.66
14,COc1cccc(C(c2cc3cc(N4CCOCC4)ccc3nc2OC)C(O)(CCN(C)C)c2cccc(OC(F)(F)F)c2)c1F (stereo not given),0.14
15,CO/N=C/c1ccc2nc(OC)c([C@@H](c3ccccc3)[C@](O)(CCN(C)C)c3cccc4ccccc34)cc2c1,0.21
16,COc1cccc(C(c2cc3cc(Br)ccc3nc2OC)C(O)(CCN(C)C)c2cccc(Cl)c2)c1F (stereo not given),0.07
17,COc1nc2ccc(C(F)(F)F)cc2cc1C(c1ccccc1)C(O)(CCN(C)C)c1cccc2ccccc12 (stereo not given),0.38
18,COc1cccc(C(c2cc3cc(Br)ccc3nc2OC)C(O)(CCN(C)C)c2cccc(OC(F)(F)F)c2)c1F (stereo not given),0.09
19,COc1cccc([C@H](c2cc3cc(N4CCS(=O)(=O)CC4)ccc3nc2OC)[C@@](O)(CCN(C)C)c2cccc(F)c2)c1OC,> 5
20,COc1cccc(C(c2cc3cc(Cl)ccc3nc2OC)C(O)(CCN(C)C)c2cccc(OC)c2OC)c1OC (stereo not given),0.25
21,COc1cccc(C(c2cc3cc(Br)ccc3nc2OC)C(O)(CCN(C)C)c2cccc(C)c2)c1F (stereo not given),0.04
22,"COc1cccc(C(c2cc3cc(N4CC5(COC5)C4)ccc3nc2OC)[C@@](O)(CCN(C)C)c2cccc(F)c2)c1F (single isomer, unassigned)",0.51
23,COc1nc2ccc(Br)cc2cc1[C@@H](c1ccccc1)[C@@](O)(CCN(C)C)c1cccc2ccccc12 [BEDAQUILINE],0.09

# Target: Voltage-gated inwardly rectifying potassium channel KCNH2 (Homo sapiens, UniProt Q12809)
# Sequence (Q12809 whole entry): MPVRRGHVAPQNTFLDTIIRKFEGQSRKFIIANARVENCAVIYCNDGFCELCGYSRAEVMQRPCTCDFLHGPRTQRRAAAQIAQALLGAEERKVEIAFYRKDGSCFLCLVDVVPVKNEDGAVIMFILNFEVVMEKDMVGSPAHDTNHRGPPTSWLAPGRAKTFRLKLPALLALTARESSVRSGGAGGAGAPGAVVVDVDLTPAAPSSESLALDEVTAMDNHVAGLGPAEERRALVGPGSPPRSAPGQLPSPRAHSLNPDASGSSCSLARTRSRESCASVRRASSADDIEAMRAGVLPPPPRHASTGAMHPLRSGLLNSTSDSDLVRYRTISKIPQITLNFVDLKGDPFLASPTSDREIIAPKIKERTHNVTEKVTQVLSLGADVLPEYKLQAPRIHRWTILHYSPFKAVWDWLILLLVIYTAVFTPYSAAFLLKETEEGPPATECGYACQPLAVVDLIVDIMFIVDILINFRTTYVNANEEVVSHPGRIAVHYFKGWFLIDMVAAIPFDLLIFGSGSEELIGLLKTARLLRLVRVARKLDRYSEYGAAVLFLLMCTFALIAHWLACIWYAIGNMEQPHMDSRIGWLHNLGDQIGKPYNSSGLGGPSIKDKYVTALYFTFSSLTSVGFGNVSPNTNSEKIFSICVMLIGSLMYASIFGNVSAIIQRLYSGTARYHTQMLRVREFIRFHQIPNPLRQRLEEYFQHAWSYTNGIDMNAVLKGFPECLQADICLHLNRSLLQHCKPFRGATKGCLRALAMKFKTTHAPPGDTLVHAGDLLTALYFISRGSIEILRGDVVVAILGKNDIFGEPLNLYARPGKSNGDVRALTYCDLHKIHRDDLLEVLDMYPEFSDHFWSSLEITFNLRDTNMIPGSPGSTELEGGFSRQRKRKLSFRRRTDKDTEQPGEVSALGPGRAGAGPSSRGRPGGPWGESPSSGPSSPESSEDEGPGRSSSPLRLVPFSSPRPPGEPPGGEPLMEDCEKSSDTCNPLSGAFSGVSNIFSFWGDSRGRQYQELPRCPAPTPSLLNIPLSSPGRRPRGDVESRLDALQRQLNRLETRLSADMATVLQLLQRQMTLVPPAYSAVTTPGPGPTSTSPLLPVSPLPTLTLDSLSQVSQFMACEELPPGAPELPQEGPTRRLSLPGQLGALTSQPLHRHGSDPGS
# Test: Inhibition of human ERG
# Details: not given
row,Structure (SMILES),IC50 [µM]
1,COc1nc2ccc(Cl)cc2cc1C(c1ccccc1)C(O)(CCN(C)C)c1cccc2ccccc12 (stereo not given),6.9
2,CC#Cc1ccc2nc(OC)c(C(c3ccccc3)C(O)(CCN(C)C)c3cccc4ccccc34)cc2c1 (stereo not given),7.9
3,COc1nc2ccccc2cc1C(c1ccccc1)C(O)(CCN(C)C)c1cccc2ccccc12 (stereo not given),1.6
4,COc1nc2ccc(CN(C)C)cc2cc1C(c1ccccc1)C(O)(CCN(C)C)c1cccc2ccccc12 (stereo not given),4.8
5,COc1nc2ccc(/C=N/O)cc2cc1C(c1ccccc1)C(O)(CCN(C)C)c1cccc2ccccc12 (stereo not given),3.5
6,CO/N=C/c1ccc2nc(OC)c([C@@H](c3ccccc3)[C@](O)(CCN(C)C)c3cccc4ccccc34)cc2c1,2.2
